According to ChEMBL document CHEMBL1155272, “Nucleoside-5'-monophosphates as prodrugs of adenosine A2A receptor agonists activated by ecto-5'-nucleotidase” (J Med Chem, 2009):

Target: T1, 5'-nucleotidase (Rattus norvegicus) (UniProt P21588)
T1 sequence (whole entry): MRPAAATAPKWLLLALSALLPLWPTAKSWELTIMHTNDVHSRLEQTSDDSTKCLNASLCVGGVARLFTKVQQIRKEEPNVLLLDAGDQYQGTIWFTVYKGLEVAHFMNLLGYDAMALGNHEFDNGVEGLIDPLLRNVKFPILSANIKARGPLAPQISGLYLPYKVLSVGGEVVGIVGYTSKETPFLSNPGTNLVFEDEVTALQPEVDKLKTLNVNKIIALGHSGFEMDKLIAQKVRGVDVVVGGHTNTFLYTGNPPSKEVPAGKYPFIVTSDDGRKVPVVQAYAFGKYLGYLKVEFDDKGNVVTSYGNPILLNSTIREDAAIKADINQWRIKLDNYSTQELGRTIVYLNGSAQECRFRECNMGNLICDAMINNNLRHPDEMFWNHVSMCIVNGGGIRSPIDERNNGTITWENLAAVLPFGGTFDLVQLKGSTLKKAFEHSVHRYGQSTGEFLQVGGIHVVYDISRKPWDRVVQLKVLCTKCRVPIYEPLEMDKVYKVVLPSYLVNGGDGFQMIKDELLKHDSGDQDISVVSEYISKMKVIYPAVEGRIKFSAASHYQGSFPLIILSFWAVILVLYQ
Test: Activity at rat recombinant ecto-5'-nucleotidase expressed in baculovirus-infected insect Sf9 cells co-transfected with soluble glutathione-S-transferase assessed as compound dephosphorylation by capillary electrophoresis relative to AMP
Parameters: concentration or dose not given beside the values
Summary of the method: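 Purified GST-rat ecto-5'-NT fusion protein (baculovirus/insect cells, glutathione-agarose purified). 500 μM nucleoside monophosphate in 10 mM Hepes pH 7.4, 2 mM MgCl2, 1 mM CaCl2; 37 °C, 20 min; stopped at 99 °C for 5 min. Nucleoside product quantified by capillary electrophoresis (borate pH 9.1, UV 232 nm). Dephosphorylation expressed relative to AMP (100%). Two experiments, triplicate injections.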

Row | Structure (SMILES) | Activity [%]
1 | Nc1nc(SCCC2COCCO2)nc2c1ncn2[C@@H]1O[C@H](COP(=O)(O)O)[C@@H](O)[C@H]1O (some centres not stated) | 67
2 | Nc1nc(SCCC2CCCCC2)nc2c1ncn2[C@@H]1O[C@H](COP(=O)(O)O)[C@@H](O)[C@H]1O | 96
3 | Nc1nc(SCC2CCCCC2)nc2c1ncn2[C@@H]1O[C@H](COP(=O)(O)O)[C@@H](O)[C@H]1O | 71
4 | CCCCCCSc1nc(N)c2ncn([C@@H]3O[C@H](COP(=O)(O)O)[C@@H](O)[C@H]3O)c2n1 | 84
5 | Nc1nc(SC2CCCCC2)nc2c1ncn2[C@@H]1O[C@H](COP(=O)(O)O)[C@@H](O)[C@H]1O | 28
6 | Nc1nc(SC2CCCC2)nc2c1ncn2[C@@H]1O[C@H](COP(=O)(O)O)[C@@H](O)[C@H]1O | 71

Further lines, results first:

Row | Activity [%] | Structure (SMILES)
7 | 104 | Nc1nc(SCCC2OCCO2)nc2c1ncn2[C@@H]1O[C@H](COP(=O)(O)O)[C@@H](O)[C@H]1O
8 | 0 | Nc1nc(SCc2ccccc2)nc2c1ncn2[C@@H]1O[C@H](COP(=O)(O)O)[C@@H](O)[C@H]1O
9 | 0 | C#CCSc1nc(N)c2ncn([C@@H]3O[C@H](COP(=O)(O)O)[C@@H](O)[C@H]3O)c2n1
10 | 0 | C=CCSc1nc(N)c2ncn([C@@H]3O[C@H](COP(=O)(O)O)[C@@H](O)[C@H]3O)c2n1
11 | 0 | Nc1nc(SCCc2ccccc2)nc2c1ncn2[C@@H]1O[C@H](COP(=O)(O)O)[C@@H](O)[C@H]1O
12 | 47 | CCCSc1nc(N)c2ncn([C@@H]3O[C@H](COP(=O)(O)O)[C@@H](O)[C@H]3O)c2n1
